Source: PubChem BioAssay
Active and inactive are the calls of the source.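 Rule for the calls, unless noted: active = a full or partial loss of lipid-probe fluorescence in the fish gall bladder, intestine or both, judged by eye; inactive = no fluorescence loss, or compound toxic to the fish.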

Key:
[1] = inhibitors of TNFa-induced NFkB p65 translocation, primary screen, imaging, HUVEC, MLSMR starter and 10KST1 sets (AID 438;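 active = inhibition above 20% together with a positive visual image hit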;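 note: compound added about 3h40 before a 20 min TNFalpha stimulation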;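 for inhibition: signal is the nuclear over cytoplasmic p65 intensity ratio per well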); settings: HUVEC TNFa-induced p65 nuclear translocation; cell count: measured here: nuclei count (cytotoxicity indicator), at 2.08 µM; inhibition: at 2 µM, stronger effect = higher value, 0% TNFa-plus-vehicle, 100% no-TNFa wells
[2] = inhibitors of mutant huntingtin aggregation, primary screen, imaging, exon1htt(103Q)mCFP cells, high-content imaging (AID 483;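 active = visual image review flags a hit and inhibition of aggregation exceeds 20%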;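 note: compound exposure lasted 3 days before fixation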;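 for nuclei count: percent of the per-plate median nuclei count of sample wells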); settings: exon1htt(103Q)mCFP cell line, aggregate imaging, at 2 µM; inhibition of aggregation: stronger effect = higher value; nuclei count: measured here: cell count, toxicity
[3] = inhibitors of E-selectin induction by TNFa, primary screen, imaging, HUVEC, immunofluorescence, MLSMR starter and 10KST1 sets (AID 487;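 active = visually confirmed hit in the image check and inhibition above 20%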;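 for inhibition: signal is fraction of cell area covered by stained E-selectin grains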;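 for nuclei count: 100% = median nuclei count of all wells on the same plate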); settings: HUVEC TNFalpha-induced E-selectin immunofluorescence imaging, at 2 µM; inhibition: stronger effect = higher value; nuclei count: measured here: cell number, toxicity
[4] = molecular target: Voltage-gated potassium channel subunit beta-2 (Rattus norvegicus) (UniProt P62483); test: KvBeta enzyme negative modulators, primary screen, biochemical, NADPH fluorescence (AID 622;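 active = fluorescence slope higher than the sample average by over 3 SD, cut at about -0.22 in these data, passing the limit was not always enough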;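 note: slope of raw intensity against log time taken from 70 to 1610 s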); settings: recombinant KvBeta, 4-cyanobenzaldehyde reduction, at 10 µM, stronger effect = higher value
Voltage-gated potassium channel subunit beta-2 (Rattus norvegicus), sequence (P62483 whole entry, looked up): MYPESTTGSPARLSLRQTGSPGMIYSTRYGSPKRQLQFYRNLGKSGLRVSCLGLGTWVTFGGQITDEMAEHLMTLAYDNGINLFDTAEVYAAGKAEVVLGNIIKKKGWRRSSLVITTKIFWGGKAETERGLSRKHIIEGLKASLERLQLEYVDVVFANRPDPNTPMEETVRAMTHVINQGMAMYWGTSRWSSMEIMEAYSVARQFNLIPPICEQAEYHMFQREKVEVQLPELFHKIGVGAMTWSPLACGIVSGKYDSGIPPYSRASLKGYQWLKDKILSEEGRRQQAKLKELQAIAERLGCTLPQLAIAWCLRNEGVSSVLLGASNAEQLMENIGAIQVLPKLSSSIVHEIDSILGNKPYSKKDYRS

[5] = molecular target: Voltage-gated potassium channel subunit beta-2 (Rattus norvegicus) (UniProt P62483); test: KvBeta positive modulators, primary screen, biochemical, NADPH fluorescence (AID 623;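 active = NADPH fluorescence slope more negative than the mean of all samples by about 3 SD, 99.7% confidence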;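 note: fluorescence intensity change per second fitted from 20 to 320 s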); settings: Recombinant KvBeta, NADPH fluorescence decrease slope, 10 min; at 10 µM; stronger effect = lower value
[6] = molecular target: Alpha-2C adrenergic receptor (Homo sapiens) (UniProt P18825); test: modulators of alpha2C/GIRK thallium flux, primary screen, cell-based, HEK293 alpha2C/GIRK1/2 (AID 624;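 active = fluorescence slope after compound addition differing from the mean of all screened samples at 99.7% confidence, in either direction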;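 note: slope of fluorescence ratio to pre-addition baseline per second over 15 to 24 s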); settings: thallium flux BTC fluorescence, at 10 µM, actives lie on both sides
Alpha-2C adrenergic receptor (Homo sapiens), sequence (P18825 whole entry, looked up): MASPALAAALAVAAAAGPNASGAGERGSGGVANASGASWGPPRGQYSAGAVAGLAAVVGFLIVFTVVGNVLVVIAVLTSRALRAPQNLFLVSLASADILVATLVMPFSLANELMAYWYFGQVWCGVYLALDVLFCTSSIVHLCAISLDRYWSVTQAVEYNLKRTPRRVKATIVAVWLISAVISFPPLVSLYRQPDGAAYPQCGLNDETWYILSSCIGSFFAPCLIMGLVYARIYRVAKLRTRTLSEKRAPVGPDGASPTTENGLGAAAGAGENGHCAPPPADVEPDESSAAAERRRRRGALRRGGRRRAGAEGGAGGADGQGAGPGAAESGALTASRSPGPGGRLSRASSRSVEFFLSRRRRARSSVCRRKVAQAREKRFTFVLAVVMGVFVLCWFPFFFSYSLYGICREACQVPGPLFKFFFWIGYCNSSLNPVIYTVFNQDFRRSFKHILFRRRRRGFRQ

[7] = inhibitors of larval lipid processing in zebrafish, primary screen, whole organism, PED6 fluorescence, gall bladder and intestine (AID 686); settings: Zebrafish larvae PED6 lipid processing, fluorescence scoring; screened at 20 µM (by protocol);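 note: larvae 5 to 7 days old with five fish per well; signal comes from phospholipase A2 cleavage of quenched PED6 carried via bile; overnight exposure to compound and PED6 before scoring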
Summary of the method: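 Doses: 20 µM single dose. Test system: live zebrafish larvae aged 5-7 days, whole organism. Quantity: five larvae per well. Measured by: By-eye fluorescence microscopy. Reagent: ingested quenched lipid PED6 at 100 nM. Read-out: visual per-well fluorescence inhibition score. Times: overnight exposure of larvae to compound plus PED6.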

[8] = inhibitors of Sendai virus-induced IRF3 signaling, primary screen, TLR/RLR signaling modifier project, cell-based, Sendai virus stimulus, luciferase, 10K MLSCN set (AID 602276;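 active = inhibition at or above 50% at 10 µM; inactive = inhibition below 50%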;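 note: firefly luciferase from ISG56 promoter only with Renilla not read in this screen; 0% = Sendai virus plus DMSO and 100% = medium plus DMSO without virus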); settings: HEK293 RL24 IRF3 luciferase reporter, at 10 µM, stronger effect = higher value
[9] = inhibitors of poly I:C-induced TLR3 signaling, primary screen, cell-based, poly I:C stimulus, luciferase, 10K MLSCN set (AID 602277;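 active = inhibition of the reporter signal at or above 50%; inactive = inhibition below 50%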); settings: HEK293-TLR3 RL24 IRF3 luciferase reporter, at 10 µM, stronger effect = higher value

SMILES | cell count [1] | inhibition [1] | inhibition of aggregation [2] | nuclei count [2] | inhibition [3] | nuclei count [3] | fluorescence slope [4] | NADPH fluorescence slope [5] | slope [6] | outcome [7] | inhibition [8] | inhibition [9]
O=C(NCc1ccco1)c1cccc(S(=O)(=O)N2CCCCC2)c1 | 323 | -3.6% (inactive) | -3.2% (inactive) | 112% | -87.1% (inactive) | 120% | -0.462 (inactive) | 3.8e-05 (inactive) | 0.00571 (inactive) | inactive | -13.9% (inactive) | -7.47% (inactive)
CCCCCCn1c(CN2CCN(Cc3ccccc3)CC2)nc2c1c(=O)n(C)c(=O)n2C | 255 | -15.1% (inactive) | 9.8% (inactive) | 84.1% | 24.2% (inactive) | 64% | -0.43 (inactive) | -5.6e-05 (inactive) | 0.00491 (inactive) | inactive | 23% (inactive) | 17.3% (inactive)
CN(C)C(CNC(=O)Nc1cccc(Cl)c1)c1cccnc1 (configuration not stated) | 298 | -5.5% (inactive) | 1.1% (inactive) | 67.5% | -40.7% (inactive) | 115% | -0.427 (inactive) | -5.1e-06 (inactive) | 0.00889 (active) | inactive | 18.9% (inactive) | 26.3% (inactive)
O=C(NCC1CCCO1)c1cc(-c2ccncc2)nc2ccc(S(=O)(=O)N3CCOCC3)cc12 (configuration not stated) | 878 | 2.1% (inactive) | -9.7% (inactive) | 106% | -91% (inactive) | 129% | -0.387 (inactive) | -9.2e-05 (inactive) | 0.00498 (inactive) | inactive | 10.6% (inactive) | 10.8% (inactive)
O=C(Cc1nc2ccccc2s1)c1ccc(O)cc1O | 322 | 1.1% (inactive) | -15.5% (inactive) | 88.3% | -98.2% (inactive) | 124% | -0.391 (inactive) | -0.000109 (inactive) | 0.00457 (inactive) | inactive | -33.1% (inactive) | -88.7% (inactive)
CN(C)C(=O)CSc1nnc2sc3ccccc3n12 | 388 | -9.2% (inactive) | -15.4% (inactive) | 105% | -32.3% (inactive) | 102% | -0.438 (inactive) | -2.4e-05 (inactive) | 0.00511 (inactive) | inactive | 15.9% (inactive) | 23.7% (inactive)
COc1ccc(C2C(C(=O)c3sc(C)nc3C)=C(O)C(=O)N2CCN(C)C)cc1 (configuration not stated) | 560 | 13.4% (inactive) | 6.9% (inactive) | 110% | -15.4% (inactive) | 123% | -0.335 (inactive) | -6.7e-05 (inactive) | 0.00568 (inactive) | inactive | 10.9% (inactive) | 9.69% (inactive)
Cc1ccc(S(=O)(=O)N2CCCN(S(=O)(=O)C3CCS(=O)(=O)C3)CC2)cc1 (configuration not stated) | 455 | 2.4% (inactive) | -22.7% (inactive) | 111% | -102% (inactive) | 129% | -0.366 (inactive) | -4.2e-05 (inactive) | 0.00596 (inactive) | inactive | 12.7% (inactive) | 14% (inactive)
CC1Cc2ccccc2N1CC(=O)NC(=O)NCc1ccco1 (configuration not stated) | 441 | -2.6% (inactive) | 9.8% (inactive) | 91.7% | 2.3% (inactive) | 109% | -0.436 (inactive) | -9.5e-06 (inactive) | 0.00524 (inactive) | inactive | 16.6% (inactive) | 19% (inactive)
COCCNC(=O)NC(=O)COC(=O)Cc1ccc2c(c1)OCCO2 | 376 | 5.1% (inactive) | -11.9% (inactive) | 109% | -127% (inactive) | 110% | -0.418 (inactive) | -6.4e-05 (inactive) | 0.00538 (inactive) | inactive | 17% (inactive) | 16.3% (inactive)
COc1ccc(CCN(Cc2cc3cccc(C)c3[nH]c2=O)C(=O)N2CCCC2)cc1OC | 207 | 2.1% (inactive) | 8.7% (inactive) | 94.8% | 11.6% (inactive) | 91.3% | -0.458 (inactive) | -8.2e-05 (inactive) | 0.00488 (inactive) | inactive | 10.3% (inactive) | 16.5% (inactive)
c1n[nH]c(SCCCCSc2ncn[nH]2)n1 | 512 | -30.6% (inactive) | -15.1% (inactive) | 108% | 24% (inactive) | 113% | -0.452 (inactive) | -7e-05 (inactive) | 0.00417 (inactive) | inactive | 15.9% (inactive) | 13% (inactive)
COc1cccc(OCc2nnc(SCC(=O)OCc3ccccc3)o2)c1 | 328 | 3.3% (inactive) | 1.6% (inactive) | 99.2% | -31.4% (inactive) | 108% | -0.267 (inactive) | -4.9e-06 (inactive) | 0.00652 (inactive) | inactive | 10.1% (inactive) | 7.69% (inactive)
O=C(NCCCN1CCCC1=O)c1cccnc1 | 364 | 2.5% (inactive) | -3.8% (inactive) | 108% | 35.2% (inactive) | 100% | -0.432 (inactive) | -4.3e-06 (inactive) | 0.00372 (inactive) | inactive | -11.4% (inactive) | -7.12% (inactive)
COc1cc2c(cc1NC(=O)CSc1nnc(Cc3cccs3)n1C)oc1ccccc12 | 368 | 4.7% (inactive) | 9.3% (inactive) | 104% | -30.5% (inactive) | 112% | -0.45 (inactive) | -0.000107 (inactive) | 0.00401 (inactive) | inactive | 13.9% (inactive) | 5.76% (inactive)
O=C(OC1CCc2ccccc2C1=O)c1ccccc1O (configuration not stated) | 304 | 3.8% (inactive) | -0.1% (inactive) | 100% | -86.8% (inactive) | 106% | -0.386 (inactive) | -5.3e-05 (inactive) | 0.00569 (inactive) | inactive | -5.07% (inactive) | -40.5% (inactive)
COc1ccccc1C(=O)NCC(c1cccnc1)N(C)C (configuration not stated) | 776 | -2.2% (inactive) | -39.1% (inactive) | 112% | 1.4% (inactive) | 122% | -0.422 (inactive) | -5.3e-05 (inactive) | 0.00557 (inactive) | inactive | 10.3% (inactive) | 4.98% (inactive)
CC1=C(C(=O)N2CCOCC2)C(c2ccccc2F)C2=C(CCCC2=O)N1 (configuration not stated) | 401 | -0.8% (inactive) | -15% (inactive) | 111% | -24.5% (inactive) | 121% | -0.314 (inactive) | 4.2e-06 (inactive) | 0.00583 (inactive) | inactive | 3.26% (inactive) | 6.93% (inactive)
CC(C)NC(=O)c1ccccc1NC(=O)CCS(=O)(=O)Cc1ccccc1 | 560 | 6.6% (inactive) | -10% (inactive) | 108% | -26% (inactive) | 107% | -0.516 (inactive) | 2.6e-05 (inactive) | 0.00472 (inactive) | inactive | -21.6% (inactive) | -8.53% (inactive)
CCOC(=O)Nc1ccc2c(c1)N(C(=O)CCN1CCOCC1)c1ccccc1S2 | 313 | -2.1% (inactive) | 32.1% (inactive) | 100% | 3% (inactive) | 104% | -0.37 (inactive) | -6.8e-05 (inactive) | 0.00608 (inactive) | inactive | 6.28% (inactive) | 18.1% (inactive)
O=C1OCCC1Sc1ncnc2sccc12 (configuration not stated) | 498 | -6.8% (inactive) | -0.5% (inactive) | 125% | -1.7% (inactive) | 110% | -0.376 (inactive) | -7.9e-05 (inactive) | 0.00502 (inactive) | inactive | 9.26% (inactive) | 12.3% (inactive)
